Results: ChEMBL document CHEMBL1142894, “Preparation of 5-aryl-3-alkylthio-l,2,4-triazoles and corresponding sulfones with antiinflammatory-analgesic activity” (Bioorg Med Chem, 2007)
Activity calls are given as the source filed them. The rule behind the calls is not given here.

Tests used:
Mus musculus [1] = assay: Antiinflammatory activity against carrageenan-induced paw edema in Swiss albino mouse assessed as swelling thickness at 50 mg/kg, po after 90 mins; type: functional
How it was run: (§1)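 Oral dosing in 0.5% CMC; vehicle to controls. Then carrageenan (0.5 mg/25 ll, freshly suspended in 154 mM saline) injected into the right hind paw subplantar tissue; saline into the left paw. Right-left footpad thickness difference measured by dial gauge calliper every 90 min over 6 h. Inhibition % is relative to vehicle control. n = 6; mean ± SEM.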

Mus musculus [2] = assay: Inhibition of carrageenan-induced paw edema in Swiss albino mouse at 200 mg/kg, po after 90 mins relative to control; type: functional; settings: 1.5 h; how it was run: as §1
Mus musculus [3] = assay: Acute toxicity in Swiss albino mouse assessed as lethal effect at 25 mg/kg/day, po after 72 hrs; type: organism-based; design: route oral; settings: in vivo
How it was run: (§2)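 Oral single dose suspended in 0.5% carboxymethylcellulose, given after a 24 h fast; food and water returned 1 h after dosing. Vehicle-only controls. Mice observed at 1 h, then once daily for 72 h, for toxic signs and mortality.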

Mus musculus [4] = assay: Inhibition of carrageenan-induced paw edema in Swiss albino mouse at 50 mg/kg, po after 360 mins relative to control; type: functional; settings: 6 h
How it was run: (§3)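 Mice, n = 6 per group. Test agent given orally as a suspension in 0.5% sodium CMC in distilled water; controls received vehicle only. Afterwards, 0.5 mg/25 ll carrageenan in saline (154 mM NaCl) injected subplantar into the right hind paw, saline into the left. Right-minus-left footpad thickness measured by dial gauge caliper every 90 min for 6 h. Inhibition is relative to vehicle-control group means.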

Mus musculus [5] = assay: Antiinflammatory activity against carrageenan-induced paw edema in Swiss albino mouse assessed as swelling thickness at 25 mg/kg, po after 270 mins; type: functional; how it was run: as §1
Mus musculus [6] = assay: Analgesic activity against p-benzoquinone-induced abdominal constriction in Swiss albino mouse assessed as number of writhings at 200 mg/kg, po; type: functional, Abdomen
How it was run: (§4)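 Test samples given orally in 0.5% CMC; vehicle to controls. 60 min later, 2.5% (v/v) p-benzoquinone in distilled water, 0.1 ml/10 g, given i.p. Mice housed singly; writhes counted for 15 min starting 5 min after injection. Activity is % change from vehicle controls. n = 6; mean ± SEM.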

Mus musculus [7] = assay: Antiinflammatory activity against carrageenan-induced paw edema in Swiss albino mouse assessed as swelling thickness at 50 mg/kg, po after 180 mins; type: functional; how it was run: as §1
Mus musculus [8] = assay: Antiinflammatory activity against carrageenan-induced paw edema in Swiss albino mouse assessed as swelling thickness at 200 mg/kg, po after 180 mins; type: functional; how it was run: as §1
Mus musculus [9] = assay: Inhibition of carrageenan-induced paw edema in Swiss albino mouse at 100 mg/kg, po after 90 mins relative to control; type: functional; settings: 1.5 h; how it was run: as §1
Mus musculus [10] = assay: Inhibition of carrageenan-induced paw edema in Swiss albino mouse at 100 mg/kg, po after 180 mins relative to control; type: functional; settings: 3 h; how it was run: as §1
Mus musculus [11] = assay: Antiinflammatory activity against carrageenan-induced paw edema in Swiss albino mouse assessed as swelling thickness at 100 mg/kg, po after 360 mins; type: functional; how it was run: as §1
Mus musculus [12] = assay: Antiinflammatory activity against carrageenan-induced paw edema in Swiss albino mouse assessed as swelling thickness at 200 mg/kg, po after 90 mins; type: functional; how it was run: as §1
Mus musculus [13] = assay: Antiinflammatory activity against carrageenan-induced paw edema in Swiss albino mouse assessed as swelling thickness at 200 mg/kg, po after 270 mins; type: functional; how it was run: as §1
Mus musculus [14] = assay: Gastric-ulcerogenic effect in Swiss albino mouse assessed as lesions at 100 mg/kg, po; type: functional, organism-based; design: dose 100 mg/kg
How it was run: (§5)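 Mice killed under deep ether anesthesia 3 h after the writhing test; the oral dose in 0.5% CMC was the one used in that test. Stomachs removed, opened along the great curvature and examined under a dissecting microscope for lesions or bleeding. Reported as ratio of ulceration; n = 6.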

Mus musculus [15] = assay: Acute toxicity in Swiss albino mouse assessed as lethal effect at 50 mg/kg/day, po after 72 hrs; type: organism-based; design: route oral; settings: in vivo; how it was run: as §2
Mus musculus [16] = assay: Gastric-ulcerogenic effect in Swiss albino mouse assessed as lesions at 50 mg/kg, po; type: functional, organism-based; design: dose 50 mg/kg; how it was run: as §5
Mus musculus [17] = assay: Inhibition of carrageenan-induced paw edema in Swiss albino mouse at 25 mg/kg, po after 270 mins relative to control; type: functional; settings: 4.5 h; how it was run: as §1
Mus musculus [18] = assay: Antiinflammatory activity against carrageenan-induced paw edema in Swiss albino mouse assessed as swelling thickness at 50 mg/kg, po after 360 mins; type: functional; how it was run: as §1
Mus musculus [19] = assay: Inhibition of p-benzoquinone-induced writhing in Swiss albino mouse at 25 mg/kg, po relative to control; type: functional
How it was run: (§6)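 Mice, n = 6 per group, dosed orally with a suspension in 0.5% sodium CMC. 60 min later, 0.1 ml/10 g of 2.5% […] p-benzoquinone in distilled water given ip. Abdominal writhes counted per animal for 15 min, starting 5 min after injection. Expressed as % change in mean writhing count versus vehicle controls.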

Mus musculus [20] = assay: Gastric-ulcerogenic effect in Swiss albino mouse assessed as lesions at 25 mg/kg, po; type: functional, organism-based; design: dose 25 mg/kg; how it was run: as §5
Mus musculus [21] = assay: Inhibition of p-benzoquinone-induced writhing in Swiss albino mouse at 50 mg/kg, po relative to control; type: functional; how it was run: as §6
Mus musculus [22] = assay: Inhibition of p-benzoquinone-induced writhing in Swiss albino mouse at 200 mg/kg, po relative to control; type: functional; how it was run: as §6
Mus musculus [23] = assay: Antiinflammatory activity against carrageenan-induced paw edema in Swiss albino mouse assessed as swelling thickness at 100 mg/kg, po after 90 mins; type: functional; how it was run: as §1
Mus musculus [24] = assay: Antiinflammatory activity against carrageenan-induced paw edema in Swiss albino mouse assessed as swelling thickness at 100 mg/kg, po after 270 mins; type: functional; how it was run: as §1
Mus musculus [25] = assay: Inhibition of p-benzoquinone-induced writhing in Swiss albino mouse at 100 mg/kg, po relative to control; type: functional; how it was run: as §6
Mus musculus [26] = assay: Antiinflammatory activity against carrageenan-induced paw edema in Swiss albino mouse assessed as swelling thickness at 100 mg/kg, po after 180 mins; type: functional; how it was run: as §1
Mus musculus [27] = assay: Inhibition of carrageenan-induced paw edema in Swiss albino mouse at 25 mg/kg, po after 90 mins relative to control; type: functional; settings: 1.5 h; how it was run: as §1
Mus musculus [28] = assay: Inhibition of carrageenan-induced paw edema in Swiss albino mouse at 25 mg/kg, po after 360 mins relative to control; type: functional; settings: 6 h; how it was run: as §1
Mus musculus [29] = assay: Antiinflammatory activity in Swiss albino mouse assessed as inhibition of carrageenan-induced paw edema at 50 mg/kg, po; type: functional
Mus musculus [30] = assay: Analgesic activity against p-benzoquinone-induced abdominal constriction in Swiss albino mouse assessed as number of writhings at 50 mg/kg, po; type: functional, Abdomen; how it was run: as §4
Mus musculus [31] = assay: Inhibition of carrageenan-induced paw edema in Swiss albino mouse at 200 mg/kg, po after 360 mins relative to control; type: functional; settings: 6 h; how it was run: as §1
Mus musculus [32] = assay: Inhibition of carrageenan-induced paw edema in Swiss albino mouse at 100 mg/kg, po after 360 mins relative to control; type: functional; settings: 6 h; how it was run: as §1
Mus musculus [33] = assay: Acute toxicity in Swiss albino mouse assessed as lethal effect at 100 mg/kg/day, po after 72 hrs; type: organism-based; design: route oral; settings: in vivo; how it was run: as §2
Mus musculus [34] = assay: Acute toxicity in Swiss albino mouse assessed as lethal effect at 200 mg/kg/day, po after 72 hrs; type: organism-based; design: route oral; settings: in vivo; how it was run: as §2
Mus musculus [35] = assay: Inhibition of carrageenan-induced paw edema in Swiss albino mouse at 50 mg/kg, po after 90 mins relative to control; type: functional; settings: 1.5 h; how it was run: as §3
Mus musculus [36] = assay: Inhibition of carrageenan-induced paw edema in Swiss albino mouse at 100 mg/kg, po after 270 mins relative to control; type: functional; settings: 4.5 h; how it was run: as §1
Mus musculus [37] = assay: Analgesic activity against p-benzoquinone-induced abdominal constriction in Swiss albino mouse assessed as number of writhings at 25 mg/kg, po; type: functional, Abdomen; how it was run: as §4
Mus musculus [38] = assay: Antiinflammatory activity against carrageenan-induced paw edema in Swiss albino mouse assessed as swelling thickness at 25 mg/kg, po after 360 mins; type: functional; how it was run: as §1
Mus musculus [39] = assay: Antiinflammatory activity against carrageenan-induced paw edema in Swiss albino mouse assessed as swelling thickness at 50 mg/kg, po after 270 mins; type: functional; how it was run: as §1
Mus musculus [40] = assay: Analgesic activity against p-benzoquinone-induced abdominal constriction in Swiss albino mouse assessed as number of writhings at 100 mg/kg, po; type: functional, Abdomen; how it was run: as §4
Mus musculus [41] = assay: Antiinflammatory activity against carrageenan-induced paw edema in Swiss albino mouse assessed as swelling thickness at 25 mg/kg, po after 90 mins; type: functional; how it was run: as §1
Mus musculus [42] = assay: Inhibition of carrageenan-induced paw edema in Swiss albino mouse at 25 mg/kg, po after 180 mins relative to control; type: functional; settings: 3 h; how it was run: as §1
Mus musculus [43] = assay: Inhibition of carrageenan-induced paw edema in Swiss albino mouse at 50 mg/kg, po after 270 mins relative to control; type: functional; settings: 4.5 h; how it was run: as §3
Mus musculus [44] = assay: Inhibition of carrageenan-induced paw edema in Swiss albino mouse at 200 mg/kg, po after 270 mins relative to control; type: functional; settings: 4.5 h; how it was run: as §1
Mus musculus [45] = assay: Inhibition of carrageenan-induced paw edema in Swiss albino mouse at 50 mg/kg, po after 180 mins relative to control; type: functional; settings: 3 h; how it was run: as §1
Mus musculus [46] = assay: Antiinflammatory activity against carrageenan-induced paw edema in Swiss albino mouse assessed as swelling thickness at 25 mg/kg, po after 180 mins; type: functional; how it was run: as §1
Mus musculus [47] = assay: Antiinflammatory activity against carrageenan-induced paw edema in Swiss albino mouse assessed as swelling thickness at 200 mg/kg, po after 360 mins; type: functional; how it was run: as §1
Mus musculus [48] = assay: Inhibition of carrageenan-induced paw edema in Swiss albino mouse at 200 mg/kg, po after 180 mins relative to control; type: functional; settings: 3 h; how it was run: as §1

CCS(=O)(=O)c1nc(-c2ccccc2Cl)n[nH]1
Activity (Mus musculus [1]): 36.2 10^-2mm | inhibition in vivo at 200 mg/kg (Mus musculus [2]): 18.9% | Activity (Mus musculus [3]): Non-toxic | inhibition in vivo at 50 mg/kg (Mus musculus [4]): 43.8% | Activity (Mus musculus [5]): 59.1 10^-2mm | Activity (Mus musculus [6]): 45.9 | Activity (Mus musculus [7]): 35.8 10^-2mm | Activity (Mus musculus [8]): 45.8 10^-2mm | inhibition in vivo at 100 mg/kg (Mus musculus [9]): 33.4% | inhibition in vivo at 100 mg/kg (Mus musculus [10]): 34.4% | Activity (Mus musculus [11]): 38.5 10^-2mm | Activity (Mus musculus [12]): 43.1 10^-2mm | Activity (Mus musculus [13]): 51.9 10^-2mm | Activity (Mus musculus [14]): Active | Activity (Mus musculus [15]): Non-toxic | Activity (Mus musculus [16]): Active | inhibition in vivo at 25 mg/kg (Mus musculus [17]): 8.8% | Activity (Mus musculus [18]): 40.5 10^-2mm | inhibition in vivo at 25 mg/kg (Mus musculus [19]): 25.7% | Activity (Mus musculus [20]): Active | inhibition in vivo at 50 mg/kg (Mus musculus [21]): 54.5% | inhibition in vivo at 200 mg/kg (Mus musculus [22]): 10.7% | Activity (Mus musculus [23]): 29.8 10^-2mm | Activity (Mus musculus [24]): 35 10^-2mm | inhibition in vivo at 100 mg/kg (Mus musculus [25]): 50.5% | Activity (Mus musculus [26]): 33.8 10^-2mm | inhibition in vivo at 25 mg/kg (Mus musculus [27]): 11.3% | inhibition in vivo at 25 mg/kg (Mus musculus [28]): 14.6% | inhibition in vivo at 50 mg/kg (Mus musculus [29]): 37.9% | Activity (Mus musculus [30]): 23.4 | inhibition in vivo at 200 mg/kg (Mus musculus [31]): 21.5% | inhibition in vivo at 100 mg/kg (Mus musculus [32]): 44% | Activity (Mus musculus [33]): Non-toxic | Activity (Mus musculus [34]): Non-toxic | inhibition in vivo at 50 mg/kg (Mus musculus [35]): 31.9% | inhibition in vivo at 100 mg/kg (Mus musculus [36]): 40.5% | Activity (Mus musculus [37]): 38.2 | Activity (Mus musculus [38]): 61.5 10^-2mm | Activity (Mus musculus [39]): 41.4 10^-2mm | Activity (Mus musculus [40]): 23.4 | Activity (Mus musculus [41]): 47.2 10^-2mm | inhibition in vivo at 25 mg/kg (Mus musculus [42]): 8.4% | inhibition in vivo at 50 mg/kg (Mus musculus [43]): 36.1% | inhibition in vivo at 200 mg/kg (Mus musculus [44]): 19.9% | inhibition in vivo at 50 mg/kg (Mus musculus [45]): 39.7% | Activity (Mus musculus [46]): 54.4 10^-2mm | Activity (Mus musculus [47]): 56.5 10^-2mm | inhibition in vivo at 200 mg/kg (Mus musculus [48]): 22.9%
